Results: ChEMBL document CHEMBL4342493, “Design and Optimization of 3'-(Imidazo[1,2-a]pyrazin-3-yl)-[1,1'-biphenyl]-3-carboxamides as Selective DDR1 Inhibitors” (ACS Med Chem Lett, 2020)
pIC50: −log10 of the molar value.

Tests used:
[1] = target: Bcr/Abl fusion protein (Homo sapiens, UniProt P00519); test: Inhibition of human recombinant full length His-tagged Bcr-Abl expressed in baculovirus expression system using tyrosine-2 peptide as substrate after 1 hr in presence of […] ATP by FRET based Z'-LYTE assay
Bcr/Abl fusion protein, sequence (P00519 whole entry, the tested form may be a part): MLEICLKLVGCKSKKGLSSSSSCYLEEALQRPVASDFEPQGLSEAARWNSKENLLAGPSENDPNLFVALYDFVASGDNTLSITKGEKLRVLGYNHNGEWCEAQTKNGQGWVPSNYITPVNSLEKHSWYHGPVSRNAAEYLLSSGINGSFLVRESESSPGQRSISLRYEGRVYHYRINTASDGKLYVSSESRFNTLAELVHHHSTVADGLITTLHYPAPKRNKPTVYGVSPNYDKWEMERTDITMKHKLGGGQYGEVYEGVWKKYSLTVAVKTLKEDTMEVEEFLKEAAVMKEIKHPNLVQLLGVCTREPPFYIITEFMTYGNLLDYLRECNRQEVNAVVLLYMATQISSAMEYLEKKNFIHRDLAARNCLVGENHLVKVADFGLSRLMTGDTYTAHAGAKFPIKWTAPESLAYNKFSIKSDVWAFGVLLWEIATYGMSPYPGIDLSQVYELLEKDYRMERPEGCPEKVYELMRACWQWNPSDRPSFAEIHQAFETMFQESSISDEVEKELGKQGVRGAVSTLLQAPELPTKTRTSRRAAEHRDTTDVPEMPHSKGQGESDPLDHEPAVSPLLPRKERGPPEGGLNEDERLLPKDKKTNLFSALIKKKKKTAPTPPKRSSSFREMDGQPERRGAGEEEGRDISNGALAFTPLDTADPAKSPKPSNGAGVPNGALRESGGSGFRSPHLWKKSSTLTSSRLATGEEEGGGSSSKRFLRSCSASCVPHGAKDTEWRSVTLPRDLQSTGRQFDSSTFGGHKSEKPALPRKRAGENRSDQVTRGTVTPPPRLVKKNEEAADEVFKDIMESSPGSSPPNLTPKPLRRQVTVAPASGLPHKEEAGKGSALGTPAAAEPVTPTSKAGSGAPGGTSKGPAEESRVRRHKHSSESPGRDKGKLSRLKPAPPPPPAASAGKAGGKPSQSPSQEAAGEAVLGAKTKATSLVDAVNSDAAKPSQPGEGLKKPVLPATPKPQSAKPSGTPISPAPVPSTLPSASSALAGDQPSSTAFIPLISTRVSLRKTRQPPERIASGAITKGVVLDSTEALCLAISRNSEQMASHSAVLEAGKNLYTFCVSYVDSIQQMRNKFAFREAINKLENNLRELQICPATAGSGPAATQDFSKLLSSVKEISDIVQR
Bcr/Abl fusion protein, sequence (P11274 whole entry, further chain, the tested form may be a part): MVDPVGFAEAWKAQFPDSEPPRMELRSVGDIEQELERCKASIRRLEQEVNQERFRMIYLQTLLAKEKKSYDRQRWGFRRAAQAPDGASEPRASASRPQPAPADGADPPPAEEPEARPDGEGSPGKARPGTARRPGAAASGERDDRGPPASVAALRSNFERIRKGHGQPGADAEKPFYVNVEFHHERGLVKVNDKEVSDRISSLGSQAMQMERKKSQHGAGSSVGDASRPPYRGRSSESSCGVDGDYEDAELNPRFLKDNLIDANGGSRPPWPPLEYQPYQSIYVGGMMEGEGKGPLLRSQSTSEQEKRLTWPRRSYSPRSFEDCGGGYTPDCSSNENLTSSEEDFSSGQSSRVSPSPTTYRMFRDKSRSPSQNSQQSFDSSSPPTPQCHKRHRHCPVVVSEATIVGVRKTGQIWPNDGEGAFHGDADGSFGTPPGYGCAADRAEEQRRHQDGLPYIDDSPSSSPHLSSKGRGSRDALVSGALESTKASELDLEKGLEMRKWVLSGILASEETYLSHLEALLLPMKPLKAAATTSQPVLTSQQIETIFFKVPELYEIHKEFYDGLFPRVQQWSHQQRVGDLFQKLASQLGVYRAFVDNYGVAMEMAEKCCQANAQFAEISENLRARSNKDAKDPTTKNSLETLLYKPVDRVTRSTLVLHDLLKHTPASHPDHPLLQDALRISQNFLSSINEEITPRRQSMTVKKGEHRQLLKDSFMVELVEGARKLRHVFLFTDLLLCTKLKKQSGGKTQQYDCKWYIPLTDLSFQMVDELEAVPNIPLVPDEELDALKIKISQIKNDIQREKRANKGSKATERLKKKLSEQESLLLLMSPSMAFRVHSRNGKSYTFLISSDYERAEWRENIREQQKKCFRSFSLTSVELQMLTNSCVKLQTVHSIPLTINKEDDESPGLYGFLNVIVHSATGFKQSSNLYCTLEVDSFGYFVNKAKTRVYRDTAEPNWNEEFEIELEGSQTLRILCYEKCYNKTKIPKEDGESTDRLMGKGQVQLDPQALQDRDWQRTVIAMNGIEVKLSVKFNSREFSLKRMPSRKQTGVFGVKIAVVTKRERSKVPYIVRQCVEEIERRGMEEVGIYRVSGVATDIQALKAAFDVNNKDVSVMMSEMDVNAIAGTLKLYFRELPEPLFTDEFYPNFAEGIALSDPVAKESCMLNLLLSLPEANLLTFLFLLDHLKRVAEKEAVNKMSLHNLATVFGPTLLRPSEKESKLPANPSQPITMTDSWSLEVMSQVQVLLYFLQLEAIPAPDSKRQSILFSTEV
In short: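 FRET-based Z′-Lyte kinase assay for Bcr-Abl; IC50 values are means of three independent experiments, variations <20%.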

[2] = organism: Homo sapiens; test: Selectivity index, ratio of IC50 for human recombinant His-tagged c-Kit cytoplasmic domain (544 to 976 residues) expressed in baculovirus expression system using Ser/Thr 6 peptide as substrate after 1 hr in presence of 300 uM ATP by FRET based Z'-LYTE assay to IC50 for recombinant human GST-tagged DDR1 catalytic domain (440 to 876 residues) expressed in baculovirus expression system using Fluorescein-poly GAT as substrate incubated for 1 hr in presence of ATP by LanthaScreen Eu kinase assay
In short: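 Ratio of c-Kit IC50 to DDR1 IC50. c-Kit was measured by FRET-based Z′-Lyte assay and DDR1 by LanthaScreen Eu kinase assay. Each IC50 is the mean of three independent experiments, with variation <20%.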

[3] = target: T1, Discoidin domain-containing receptor 2 (Homo sapiens) (UniProt Q16832); test: Inhibition of wild type human partial length DDR2 (V555 to E855 residues) expressed in mammalian expression system assessed as residual enzyme activity at 200 nM after 1 hr by Kinomescan method relative to control
T1 sequence (whole entry): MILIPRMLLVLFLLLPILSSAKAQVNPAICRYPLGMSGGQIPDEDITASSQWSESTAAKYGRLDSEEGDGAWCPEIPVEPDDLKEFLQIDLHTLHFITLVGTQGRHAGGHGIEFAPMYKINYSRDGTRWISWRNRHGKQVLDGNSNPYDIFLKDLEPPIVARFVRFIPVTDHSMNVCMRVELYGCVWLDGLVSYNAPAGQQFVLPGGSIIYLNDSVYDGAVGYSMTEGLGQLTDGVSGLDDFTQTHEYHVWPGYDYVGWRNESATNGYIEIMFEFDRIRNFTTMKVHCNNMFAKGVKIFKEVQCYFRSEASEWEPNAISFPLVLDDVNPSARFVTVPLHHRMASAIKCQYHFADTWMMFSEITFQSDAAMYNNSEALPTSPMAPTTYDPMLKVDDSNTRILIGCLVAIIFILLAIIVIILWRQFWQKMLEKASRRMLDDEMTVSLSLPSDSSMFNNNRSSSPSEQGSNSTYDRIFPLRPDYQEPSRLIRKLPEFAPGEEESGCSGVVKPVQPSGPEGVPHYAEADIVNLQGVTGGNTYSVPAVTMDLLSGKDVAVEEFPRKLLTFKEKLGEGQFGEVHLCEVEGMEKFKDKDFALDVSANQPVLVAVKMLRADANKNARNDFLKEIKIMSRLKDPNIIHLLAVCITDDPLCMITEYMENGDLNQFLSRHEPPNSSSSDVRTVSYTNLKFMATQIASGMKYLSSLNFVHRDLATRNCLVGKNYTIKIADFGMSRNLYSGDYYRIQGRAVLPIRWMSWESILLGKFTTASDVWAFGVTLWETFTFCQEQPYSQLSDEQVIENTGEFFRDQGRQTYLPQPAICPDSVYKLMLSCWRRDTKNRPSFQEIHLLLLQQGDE

[4] = test system: NCI-H1299; test: Antimigratory activity against human H1299 cells assessed as reduction in wound closure at 1.25 uM after 24 hrs by bright field microscopic based wound healing assay relative to control; type: functional; conditions: NCI-H1299, 24 h
In short: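 Wound healing (scratch) migration assay in H1299 cells at 1.25, 2.5 and 5.0 μM; wound closure compared with blank control groups.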

[5] = test system: NCI-H1299; test: Antiinvasive activity against human H1299 cells after 24 hrs by crystal violet staining based transwell assay; type: functional, cell-based
In short: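 H1299 NSCLC cells; transwell invasion assay over 24 h with compound at 1.25, 2.5 and 5.0 μM; invasion expressed relative to blank control.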

CCc1ccc(C(=O)Nc2cc(F)cc(C(F)(F)F)c2)cc1-c1cc(C)cc(-c2cnc3cnccn23)c1
pIC50 [1]: < 5.00
Ratio IC50 [2]: 420
Activity [3]: 15%
inhibition at 1.25 µM [4]: 40%
inhibition [5]: Dose-dependent effect
